Experimental data reported in ChEMBL document CHEMBL1124440, “Resolved N,N-dialkylated 2-amino-8-hydroxytetralins: stereoselective interactions with 5-HT1A receptors in the brain” (J Med Chem, 1989).
pIC50: −log10 of the molar value.

Assays:
Rattus norvegicus [1] = assay: No of rats exhibiting 5-HT motor syndrome tested in reserpinized rats at a subcutaneous dose of a. 0.1 umol/kg; 0 rats out of 4 showed activity; type: functional
[2] = molecular target: T1, Tryptophan 5-hydroxylase 1 (Rattus norvegicus) (UniProt P09810); assay: Compound was tested for its effect on NSD 1015 induced accumulation of 5-HTP(ng/g) in rats in limbic system at a dosage of 0.10 umol/kg; type: functional, tissue-based
T1 sequence (whole entry): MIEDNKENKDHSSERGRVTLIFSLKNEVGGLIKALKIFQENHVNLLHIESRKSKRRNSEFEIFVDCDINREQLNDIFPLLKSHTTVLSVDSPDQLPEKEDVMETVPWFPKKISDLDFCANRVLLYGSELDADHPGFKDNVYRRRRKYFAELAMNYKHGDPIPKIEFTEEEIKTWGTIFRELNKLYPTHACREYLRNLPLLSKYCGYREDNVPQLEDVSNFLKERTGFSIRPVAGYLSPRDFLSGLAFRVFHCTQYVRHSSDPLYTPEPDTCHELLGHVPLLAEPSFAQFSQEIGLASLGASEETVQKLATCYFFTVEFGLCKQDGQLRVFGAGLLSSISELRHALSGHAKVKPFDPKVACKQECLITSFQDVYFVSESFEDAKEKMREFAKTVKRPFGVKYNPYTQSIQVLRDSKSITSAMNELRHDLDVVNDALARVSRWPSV
How it was run: (§1)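 Rats given test drug s.c. in the neck as hydrochloride (5 mL/kg), not reserpine-pretreated; 30 min later NSD 1015 (60 mg/kg, i.e. 287 μmol/kg sc), killed 30 min after that. Brain regions dissected. 5-HTP measured by ion-pair reversed-phase HPLC with electrochemical detection. Mean ± SEM, n = 15 controls, 3–5 per dose; ANOVA with Dunnett's t test vs controls.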

Rattus norvegicus [3] = assay: No of rats exhibiting 5-HT motor syndrome tested in reserpinized rats at a subcutaneous dose of 0.32 umol/kg; 4 rats out of 4 showed activity; type: functional
[4] = molecular target: T1, Tryptophan 5-hydroxylase 1 (Rattus norvegicus); assay: Compound was tested for its effect on NSD 1015 induced accumulation of 5-HTP(ng/g) in rats in limbic system at a dosage of 0.032 umol/kg; type: functional; how it was run: as §1
[5] = molecular target: T1, Tryptophan 5-hydroxylase 1 (Rattus norvegicus); assay: Compound was tested for its effect on NSD 1015 induced accumulation of 5-HTP(ng/g) in rats in corpus striatum at a dosage of 0.032 umol/kg; type: functional; how it was run: as §1
[6] = molecular target: T1, Tryptophan 5-hydroxylase 1 (Rattus norvegicus); assay: Compound was tested for its effect on NSD 1015 induced accumulation of 5-HTP(ng/g) in rats in limbic system at a dosage of 0.32 umol/kg; type: functional, tissue-based; how it was run: as §1
[7] = molecular target: T1, Tryptophan 5-hydroxylase 1 (Rattus norvegicus); assay: Compound was tested for its effect on NSD 1015 induced accumulation of 5-HTP in rats corpus striatum at a dosage of 0.10 umol/kg; type: functional, tissue-based; how it was run: as §1
[8] = molecular target: T1, Tryptophan 5-hydroxylase 1 (Rattus norvegicus); assay: Approximate dose levels for a half maximal reduction of 5-HTP levels; type: functional; how it was run: as §1
[9] = molecular target: T1, Tryptophan 5-hydroxylase 1 (Rattus norvegicus); assay: Compound was tested for its effect on NSD 1015 induced accumulation of 5-HTP in rats in corpus striatum at a dosage of 0.32 umol/kg; type: functional, tissue-based; how it was run: as §1
Rattus norvegicus [10] = assay: No of rats exhibiting 5-HT motor syndrome tested in reserpinized rats at a subcutaneous dose of 10 umol/kg; 0 rats out of 3 showed activity; type: functional
Rattus norvegicus [11] = assay: No of rats exhibiting 5-HT motor syndrome tested in reserpinized rats at a subcutaneous dose of 3.2 umol/kg; 0 rats out of 3 showed activity; type: functional
[12] = molecular target: T1, Tryptophan 5-hydroxylase 1 (Rattus norvegicus); assay: Compound was tested for its effect on NSD 1015 induced accumulation of 5-HTP(ng/g) in rats in limbic system at a dosage of 10 umol/kg; type: functional, tissue-based; how it was run: as §1
[13] = molecular target: T1, Tryptophan 5-hydroxylase 1 (Rattus norvegicus); assay: Compound was tested for its effect on NSD 1015 induced accumulation of 5-HTP in rats corpus striatum at a dosage of 10 umol/kg; type: functional, tissue-based; how it was run: as §1
[14] = molecular target: T1, Tryptophan 5-hydroxylase 1 (Rattus norvegicus); assay: Compound was tested for its effect on NSD 1015 induced accumulation of 5-HTP(ng/g) in rats in corpus striatum at a dosage of 3.2 umol/kg; type: functional; how it was run: as §1
[15] = molecular target: T1, Tryptophan 5-hydroxylase 1 (Rattus norvegicus); assay: Compound was tested for its effect on NSD 1015 induced accumulation of 5-HTP(ng/g) in rats in limbic system at a dosage of 3.2 umol/kg; type: functional, tissue-based; how it was run: as §1
Rattus norvegicus [16] = assay: No of rats exhibiting 5-HT motor syndrome tested in reserpinized rats at a subcutaneous dose of 32 umol/kg; 4 rats out of 4 showed activity; type: functional
[17] = molecular target: T1, Tryptophan 5-hydroxylase 1 (Rattus norvegicus); assay: Compound was tested for its effect on NSD 1015 induced accumulation of 5-HTP in rats in corpus striatum at a dosage of 32 umol/kg; type: functional, tissue-based; how it was run: as §1
[18] = molecular target: T1, Tryptophan 5-hydroxylase 1 (Rattus norvegicus); assay: Compound was tested for its effect on NSD 1015 induced accumulation of 5-HTP(ng/g) in rats in limbic system at a dosage of 32 umol/kg; type: functional, tissue-based; how it was run: as §1
[19] = molecular target: T2, 5-hydroxytryptamine receptor 1A (Rattus norvegicus, UniProt P19327); assay: Concentration of compound required to inhibit cortical 5-hydroxytryptamine 1A receptor binding sites in rat brain was evaluated; type: tissue-based
T2 sequence (P19327 whole entry): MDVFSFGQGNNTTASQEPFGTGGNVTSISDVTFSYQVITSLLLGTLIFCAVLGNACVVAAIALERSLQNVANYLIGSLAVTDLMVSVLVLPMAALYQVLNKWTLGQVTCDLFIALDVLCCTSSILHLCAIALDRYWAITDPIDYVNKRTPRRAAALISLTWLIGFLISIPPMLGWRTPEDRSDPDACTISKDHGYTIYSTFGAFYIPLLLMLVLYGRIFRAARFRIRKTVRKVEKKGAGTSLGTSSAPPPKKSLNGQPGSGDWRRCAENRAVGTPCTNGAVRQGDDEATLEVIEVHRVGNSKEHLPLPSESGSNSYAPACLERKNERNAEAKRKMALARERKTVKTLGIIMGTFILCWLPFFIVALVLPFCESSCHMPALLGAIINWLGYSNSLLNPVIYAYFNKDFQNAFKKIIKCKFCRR

[20] = molecular target: T1, Tryptophan 5-hydroxylase 1 (Rattus norvegicus); assay: Compound was tested for its effect on NSD 1015 induced accumulation of 5-HTP(ng/g) in rats in limbic system at a dosage of 100 umol/kg; type: functional, tissue-based; how it was run: as §1
[21] = molecular target: T1, Tryptophan 5-hydroxylase 1 (Rattus norvegicus); assay: Compound was tested for its effect on NSD 1015 induced accumulation of 5-HTP(ng/g) in rats in corpus striatum at a dosage of 10 umol/kg; type: functional; how it was run: as §1
Rattus norvegicus [22] = assay: No of rats exhibiting 5-HT motor syndrome tested in reserpinized rats at a subcutaneous dose of 100 umol/kg; 4 rats out of 4 showed activity; type: functional
Rattus norvegicus [23] = assay: No of rats exhibiting 5-HT motor syndrome tested in reserpinized rats at a subcutaneous dose of 10 umol/kg; 0 rats out of 2 showed activity; type: functional
[24] = molecular target: T1, Tryptophan 5-hydroxylase 1 (Rattus norvegicus); assay: Compound was tested for its effect on NSD 1015 induced accumulation of 5-HTP(ng/g) in rats in corpus striatum at a dosage of 32 umol/kg; type: functional, tissue-based; how it was run: as §1
[25] = molecular target: T1, Tryptophan 5-hydroxylase 1 (Rattus norvegicus); assay: Compound was tested for its effect on NSD 1015 induced accumulation of 5-HTP in rats in corpus striatum at a dosage of 3.2 umol/kg; type: functional; how it was run: as §1
Rattus norvegicus [26] = assay: No of rats exhibiting 5-HT motor syndrome tested in reserpinized rats at a subcutaneous dose of 32 umol/kg; 0 rats out of 4 showed activity; type: functional
[27] = molecular target: T1, Tryptophan 5-hydroxylase 1 (Rattus norvegicus); assay: Compound was tested for its effect on NSD 1015 induced accumulation of 5-HTP(ng/g) in rats in corpus striatum at a dosage of 100 umol/kg; type: functional, tissue-based; how it was run: as §1
Rattus norvegicus [28] = assay: No of rats exhibiting 5-HT motor syndrome tested in reserpinized rats at a subcutaneous dose of 10 umol/kg; 4 rats out of 5 showed activity; type: functional
[29] = molecular target: T1, Tryptophan 5-hydroxylase 1 (Rattus norvegicus); assay: Compound was tested for its effect on NSD 1015 induced accumulation of 5-HTP(ng/g) in rats in corpus striatum at a dosage of 1.0 umol/kg; type: functional; how it was run: as §1
Rattus norvegicus [30] = assay: No of rats exhibiting 5-HT motor syndrome tested in reserpinized rats at a subcutaneous dose of 3.2 umol/kg; 0 rats out of 5 showed activity; type: functional
Rattus norvegicus [31] = assay: No of rats exhibiting 5-HT motor syndrome tested in reserpinized rats at a subcutaneous dose of 1.0 umol/kg; o rats out of 3 showed activity; type: functional
[32] = molecular target: T1, Tryptophan 5-hydroxylase 1 (Rattus norvegicus); assay: Compound was tested for its effect on NSD 1015 induced accumulation of 5-HTP(ng/g) in rats in limbic system at a dosage of 1.0 umol/kg; type: functional, tissue-based; how it was run: as §1

Compound `CCCN(CCC)[C@@H]1CCc2cccc(O)c2C1` has an Activity (Rattus norvegicus [1]) of 0, an Activity [2] of 119 ng/g and an Activity (Rattus norvegicus [3]) of 4. The Activity [4] was 163 ng/g, the Activity [5] was 87 ng/g and the Activity [6] was 86 ng/g. It also gave an Activity [7] of 78 ng/g, an ED50 [8] of 0.1 µmol/kg and an Activity [9] of 52 ng/g.
For `CCCCN(CCCC)[C@H]1CCc2cccc(O)c2C1`, the Activity (Rattus norvegicus [10]) was 0, the Activity (Rattus norvegicus [11]) was 0 and the Activity [12] was 95 ng/g. For the same compound, the Activity [13] was 52 ng/g, the Activity [14] was 90 ng/g and the Activity [15] was 168 ng/g. The Activity (Rattus norvegicus [16]) was 4, the Activity [17] was 45 ng/g and the ED50 [8] was 5 µmol/kg. The Activity [18] was 112 ng/g and the pIC50 [19] was 7.34.
`CN(C)[C@H]1CCc2cccc(O)c2C1` gave an Activity [20] of 85 ng/g, an Activity [21] of 69 ng/g and an Activity (Rattus norvegicus [22]) of 4. It also gave an Activity (Rattus norvegicus [23]) of 0, an Activity [12] of 162 ng/g and an Activity [24] of 66 ng/g. For the same compound, the Activity [25] was 107 ng/g, the Activity [15] was 178 ng/g and the Activity (Rattus norvegicus [26]) was 0. For the same compound, the ED50 [8] was 20 µmol/kg, the Activity [18] was 128 ng/g and the Activity [27] was 45 ng/g. It also gave a pIC50 [19] of 6.17.
In the case of `CCN(CC)[C@H]1CCc2cccc(O)c2C1`, the Activity (Rattus norvegicus [28]) was 4, the Activity [21] was 55 ng/g and the Activity [29] was 85 ng/g. The Activity [12] was 86 ng/g, the Activity (Rattus norvegicus [30]) was 0 and the Activity [14] was 74 ng/g. The Activity (Rattus norvegicus [31]) was 0, the Activity [24] was 46 ng/g and the Activity [15] was 107 ng/g. For the same compound, the Activity [32] was 135 ng/g, the ED50 [8] was 3 µmol/kg and the Activity [18] was 74 ng/g. The pIC50 [19] was 6.94.
